In ChEMBL document CHEMBL1144684, “Evaluation of a series of naphthamides as potent, orally active vascular endothelial growth factor receptor-2 tyrosine kinase inhibitors” (J Med Chem, 2008):
The source made the active and inactive calls. No cut-off for these calls is given here.

Legend:
[1] = Clearance in cynomolgus monkey at 0.5 mg/kg, iv; type: ADME, organism-based, Macaca fascicularis; parameters: dose 0.5 mg/kg, route intravenous; details: in vivo
Method in brief: (§1)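 Compound given iv and po as single doses; vehicles: mouse iv PEG 400, po OraPlus; dog iv DMSO, po 1% Tween-80/2% HPMC/97% water; cynomolgus iv propylene glycol, po suspension.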

[2] = Tmax in cynomolgus monkey at 2 mg/kg, po; type: ADME, organism-based, Macaca fascicularis; parameters: dose 2 mg/kg, route oral; details: in vivo
Method in brief: (§2)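 Oral suspension dosing; vehicles: mouse 10 mg/kg in OraPlus, dog 0.5 mg/kg in 1% Tween-80/2% HPMC/97% water, cynomolgus monkey 2 mg/kg.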

[3] = test system: HUVEC; assay: Selectivity of IC50 for VEGF-induced proliferation over IC50 for bFGF-induced proliferation of HUVEC; type: functional, Homo sapiens
Method in brief: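 HUVECs were seeded at 3000 cells/well in DMEM/10% FBS with pen/strep and cultured for 22 h. They were preincubated 2 h with serially diluted compound, then stimulated with 50 ng/mL VEGF or 20 ng/mL bFGF for 72 h at 37 °C, 5% CO2. Cells were washed, frozen at -70 °C and stained with CyQuant. IC50s came from a four-parameter logistic fit, averaged over ≥2 experiments; the VEGF IC50 was compared against the bFGF IC50.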

[4] = test system: Calu-6 (Homo sapiens); assay: Antitumor activity in human Calu6 cell xenografted CD1 nu/nu mouse assessed as inhibition of tumor growth at 60 mg/kg, po qd for 14 days; details: Calu-6, po, 336 h, read-out: TGI
[5] = test system: HUVEC; assay: Inhibition of VEGF-induced proliferation of HUVEC; type: functional, cell-based; details: Homo sapiens
[6] = test system: HUVEC; assay: Inhibition of bFGF-induced proliferation of HUVEC; type: functional, cell-based; details: Homo sapiens
Method in brief: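 HUVEC seeded at 3000/well in DMEM with 10% FBS, 22 h; 2 h preincubation with serial compound dilutions, then 50 ng/mL VEGF or 20 ng/mL bFGF for 72 h at 37 °C. Freeze–thaw, CyQuant DNA dye read-out; IC50 by four-parameter logistic fit, averaged over ≥2 experiments.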

[7] = biological target: Aurora kinase B (Homo sapiens, UniProt Q96GD4); assay: Inhibition of Aurora B
[8] = test system: Rattus norvegicus; assay: Inhibition of VEGF-induced angiogenesis in VEGF-soaked disk implanted in Sprague-Dawley rat cornea assessed as number of blood vessels intersecting the midpoint between disk and limbus after 7 days; type: functional; details: 168 h
[9] = Mean residence time in dog at 0.5 mg/kg, iv; type: ADME, organism-based, Canis lupus familiaris; parameters: dose 0.5 mg/kg, route intravenous; details: in vivo
Method in brief: (§3)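 Intravenous dosing of male/unspecified animals per species; vehicles: mouse 2 mg/kg in Peg 400, dog 0.5 mg/kg in DMSO, cynomolgus monkey 0.5 mg/kg in propylene glycol. Parameters from plasma concentration–time data by noncompartmental analysis.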

[10] = Aqueous solubility in 0.01 N Hcl; type: physicochemical
[11] = Volume of distribution at steady state in cynomolgus monkey at 0.5 mg/kg, iv; type: ADME, organism-based, Macaca fascicularis; parameters: dose 0.5 mg/kg, route intravenous; details: in vivo, read-out: Vdss; method in brief: as §3
[12] = test system: HT-29; assay: Antitumor activity in human HT29 cell xenografted CD1 nu/nu mouse assessed as inhibition of tumor growth at 10 mg/kg, po qd for 14 days; type: functional; details: HT-29, 336 h, read-out: TGI
Method in brief: (§4)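 Female CD-1 nu/nu mice, 4–8 weeks, implanted sc in hind flank with 1 × 10^7 HT29 (DMEM high glucose, 5% FBS) or Calu-6 (RPMI 1640, 10% FBS) cells; treatment began at 13–14 days (~300 mm3). Methanesulfonate salt given po qd in OraPlus for 14 days; caliper volumes twice weekly; n = 10/group; RMANOVA with Scheffé test.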

[13] = Oral bioavailability in cynomolgus monkey at 2 mg/kg; type: ADME, organism-based, Macaca fascicularis; details: in vivo; method in brief: as §2
[14] = Half life in Sprague-Dawley rat at 0.5 mg/kg, iv; type: ADME, organism-based; parameters: dose 0.5 mg/kg, route intravenous; details: in vivo
Method in brief: (§5)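 Male Sprague–Dawley rats dosed iv via femoral vein as DMSO solution (1 or 0.5 mg/kg) or po by gavage as OraPlus suspension (pH 2.0–2.2 with methanesulfonic acid; 10 or 2 mg/kg). Serial jugular blood over 12–24 h; plasma acetonitrile precipitation, LC-MS/MS (MRM) with internal standard; noncompartmental parameters.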

[15] = Intrinsic clearance in human liver microsomes at 1 uM; type: ADME, Microsome; details: read-out: Stability
Method in brief: (§6)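 Human or rat liver microsomes (0.25 mg protein/mL) with 1 mM NADPH, 2 mM MgCl2 in 50 mM potassium phosphate pH 7.4 at 37 °C; compound 1 µM final. Sampled 0–40 min into acetonitrile, LC-MS/MS; ln % remaining vs time slope gives T1/2; CLint = (0.693/T1/2)/0.25 mg/mL.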

[16] = Volume of distribution at steady state in dog at 0.5 mg/kg, iv; type: ADME, organism-based, Canis lupus familiaris; parameters: dose 0.5 mg/kg, route intravenous; details: in vivo, read-out: Vdss; method in brief: as §3
[17] = AUC (0 to infinity) in Sprague-Dawley rat at 2 mg/kg, po; type: ADME, organism-based; parameters: time infinity, dose 2 mg/kg, route oral; details: plasma; method in brief: as §5
[18] = test system: HT-29; assay: Antitumor activity in human HT29 cell xenografted CD1 nu/nu mouse assessed as inhibition of tumor growth at 30 mg/kg, po qd for 14 days; type: functional; details: HT-29, 336 h, read-out: TGI; method in brief: as §4
[19] = Intrinsic clearance in rat liver microsomes at 1 uM; type: ADME, Microsome; details: read-out: Stability; method in brief: as §6
[20] = test system: Liver microsomes; assay: Metabolic stability assessed as covalent binding in absence of NADPH in human liver microsomes at 10 uM after 1 hr; type: ADME, Microsome
Method in brief: (§7)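 14C-labelled compound at 10 µM with human or rat liver microsomes (1 mg/mL) in 0.1 M potassium phosphate pH 7.4, with or without 1 mM NADPH and 1 mM glutathione, 60 min; quenched with ice-cold acetonitrile. Pellet washed with 80% methanol and ethanol/ether, solubilized, protein by BCA, radioactivity by scintillation counting.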

[21] = Tmax in Sprague-Dawley rat at 2 mg/kg, po; type: ADME, organism-based; parameters: dose 2 mg/kg, route oral; details: in vivo
Method in brief: (§8)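 Male Sprague–Dawley rats dosed iv at 0.5 mg/kg as DMSO solution or po at 2 mg/kg as suspension in 100% OraPlus. Serial jugular blood, plasma LC-MS/MS quantitation, noncompartmental analysis.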

[22] = Clearance in dog at 0.5 mg/kg, iv; type: ADME, organism-based, Canis lupus familiaris; parameters: dose 0.5 mg/kg, route intravenous; details: in vivo; method in brief: as §1
[23] = test system: HT-29; assay: Antitumor activity in human HT29 cells xenografted CD1 nu/nu mouse assessed as inhibition of tumor growth at 3 mg/kg, po qd for 14 days; type: functional; details: HT-29, 336 h, read-out: TGI; method in brief: as §4
[24] = Clearance in Sprague-Dawley rat at 0.5 mg/kg, iv; type: ADME, organism-based; parameters: dose 0.5 mg/kg, route intravenous; details: in vivo; method in brief: as §5
[25] = biological target: Macrophage colony-stimulating factor 1 receptor (Homo sapiens) (UniProt P07333); assay: Inhibition of c-fms
[26] = Protein binding in mouse plasma; type: ADME, cell-free; details: read-out: PPB (converted)
Method in brief: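 Compound spiked into plasma at 5 µg/mL (12.9 µM) from a DMSO stock, incubated 37 °C 15 min, then ultracentrifuged 3 h at 37 °C. Supernatant below lipid layer measured by LC-MS (n = 6) against QC in plasma filtrate; % bound = 1 − (centrifuged concentration / mean QC) × 100.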

[27] = biological target: Tyrosine-protein kinase Lyn (Homo sapiens, UniProt P07948); assay: Inhibition of Lyn
[28] = Oral bioavailability in mouse at 10 mg/kg; type: ADME, organism-based; details: in vivo; method in brief: as §2
[29] = Volume of distribution at steady state in Sprague-Dawley rat at 0.5 mg/kg, iv; type: ADME, organism-based; parameters: dose 0.5 mg/kg, route intravenous; details: in vivo, read-out: Vdss; method in brief: as §8
[30] = test system: Liver microsomes; assay: Metabolic stability assessed as covalent binding in absence of NADPH in rat liver microsomes at 10 uM after 1 hr; type: ADME, Microsome; method in brief: as §7

Aurora kinase B, sequence (Q96GD4 whole entry): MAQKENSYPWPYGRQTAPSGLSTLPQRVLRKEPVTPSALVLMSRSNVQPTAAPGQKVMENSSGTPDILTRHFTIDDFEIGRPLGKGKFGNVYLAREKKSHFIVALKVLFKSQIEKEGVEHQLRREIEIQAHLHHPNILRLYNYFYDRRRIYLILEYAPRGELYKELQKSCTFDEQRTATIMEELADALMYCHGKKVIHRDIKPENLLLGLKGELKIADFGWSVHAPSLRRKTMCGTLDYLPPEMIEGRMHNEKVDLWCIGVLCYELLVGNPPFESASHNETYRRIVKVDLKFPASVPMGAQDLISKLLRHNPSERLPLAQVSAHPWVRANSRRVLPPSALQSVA
Macrophage colony-stimulating factor 1 receptor (Homo sapiens), sequence (P07333 whole entry): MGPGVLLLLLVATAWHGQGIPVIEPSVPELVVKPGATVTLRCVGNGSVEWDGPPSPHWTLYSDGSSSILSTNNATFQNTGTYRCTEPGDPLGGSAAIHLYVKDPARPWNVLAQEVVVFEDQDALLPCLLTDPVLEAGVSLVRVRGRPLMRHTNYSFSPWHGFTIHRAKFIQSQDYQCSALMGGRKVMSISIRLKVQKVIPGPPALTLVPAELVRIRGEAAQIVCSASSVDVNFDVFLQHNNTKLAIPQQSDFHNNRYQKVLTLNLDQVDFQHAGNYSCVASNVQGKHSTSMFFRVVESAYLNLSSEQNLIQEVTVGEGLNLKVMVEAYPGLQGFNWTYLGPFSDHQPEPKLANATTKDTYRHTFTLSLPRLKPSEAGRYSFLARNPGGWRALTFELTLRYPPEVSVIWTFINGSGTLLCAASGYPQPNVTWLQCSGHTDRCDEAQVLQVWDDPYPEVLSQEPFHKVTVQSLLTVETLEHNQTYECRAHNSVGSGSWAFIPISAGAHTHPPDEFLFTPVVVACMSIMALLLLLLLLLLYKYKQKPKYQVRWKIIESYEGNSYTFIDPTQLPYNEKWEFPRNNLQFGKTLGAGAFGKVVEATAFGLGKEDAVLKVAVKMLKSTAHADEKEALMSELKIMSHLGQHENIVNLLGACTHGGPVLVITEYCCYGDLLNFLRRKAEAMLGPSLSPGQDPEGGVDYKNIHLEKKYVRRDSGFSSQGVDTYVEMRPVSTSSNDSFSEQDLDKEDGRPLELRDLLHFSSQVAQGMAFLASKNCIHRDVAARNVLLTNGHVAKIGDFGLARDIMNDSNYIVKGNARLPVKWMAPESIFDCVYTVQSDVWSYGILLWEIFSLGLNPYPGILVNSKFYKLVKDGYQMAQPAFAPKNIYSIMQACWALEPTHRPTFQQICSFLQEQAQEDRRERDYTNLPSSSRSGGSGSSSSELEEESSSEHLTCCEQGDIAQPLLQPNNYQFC
Tyrosine-protein kinase Lyn, sequence (P07948 whole entry): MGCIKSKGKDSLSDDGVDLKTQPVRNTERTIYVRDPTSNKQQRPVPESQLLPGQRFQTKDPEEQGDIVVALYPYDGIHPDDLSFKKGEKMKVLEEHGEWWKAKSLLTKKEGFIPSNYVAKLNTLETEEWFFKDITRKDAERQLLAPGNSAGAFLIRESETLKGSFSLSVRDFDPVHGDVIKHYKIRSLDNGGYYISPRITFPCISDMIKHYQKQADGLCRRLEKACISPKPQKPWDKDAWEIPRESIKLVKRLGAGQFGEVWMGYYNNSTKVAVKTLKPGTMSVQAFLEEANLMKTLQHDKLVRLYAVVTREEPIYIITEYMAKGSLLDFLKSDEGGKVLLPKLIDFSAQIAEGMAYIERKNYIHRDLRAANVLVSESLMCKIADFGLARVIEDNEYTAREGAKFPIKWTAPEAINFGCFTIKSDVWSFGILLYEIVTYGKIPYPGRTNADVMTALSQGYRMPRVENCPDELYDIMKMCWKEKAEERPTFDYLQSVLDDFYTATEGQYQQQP

SMILES: COc1cc2nccc(Oc3ccc4c(C(N)=O)cccc4c3)c2cc1OC
- clearance [1]: 13 mL/min/kg
- Tmax [2]: 0.83 h
- Selectivity ratio [3]: >100
- inhibition in vivo at 60 mg/kg [4]: 88%
- IC50 [5]: 2.1 nM
- IC50 [6]: 230 nM
- IC50 [7]: 220 nM
- ED50 [8]: 0.04 mg/kg
- MRT [9]: 18 h
- solubility [10]: > 200 µg/mL
- Vd [11]: 6.82 L/kg
- inhibition in vivo at 10 mg/kg [12]: 85%
- bioavailability [13]: 51%
- half-life [14]: 6 h
- microsomal CLint at 1 µM [15]: 7 µL/min/mg
- Vd [16]: 1.86 L/kg
- AUC(0-inf) [17]: 8450 ng·h/mL
- inhibition in vivo at 30 mg/kg [18]: 94%
- microsomal CLint at 1 µM [19]: 32 µL/min/mg
- Stability [20]: 14 pmol/mg/h
- Tmax [21]: 1.6 h
- clearance [22]: 1.72 mL/min/kg
- inhibition in vivo at 3 mg/kg [23]: 51%
- clearance [24]: 3.73 mL/min/kg
- Activity [25]: Active
- fraction unbound [26]: 0.027
- IC50 [27]: 88 nM
- bioavailability [28]: 39%
- Vd [29]: 1.06 L/kg
- Stability [30]: 14 pmol/mg/h
